Data as given in ChEMBL document CHEMBL1131504, “(Z)- and (E)-2-((hydroxymethyl)cyclopropylidene)methyladenine and -guanine. New nucleoside analogues with a broad-spectrum antiviral activity” (J Med Chem, 1998).

Legend:
KB = assay: Cytotoxicity was evaluated by measuring the inhibition of KB cell growth.; assay type: functional, cell-based; details: Homo sapiens
In short: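 KB cells at 3000–5000/well, overnight at 37 °C, compound added in triplicate at eight concentrations. Growth over 48 h (two population doublings), then ethanol fixation, 0.1% crystal violet stain, eluted dye read at 570 nm; quadruplicate assays. IC50 by linear regression of % inhibition vs log concentration.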

HFF [1] = assay: Compound was tested against HFF cells infected with herpes simplex virus type 2 (HSV-2) by cytopathic effect inhibition assay; assay type: functional, cell-based; details: Homo sapiens
In short: (§1)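 HFF cells (low passage) seeded 24 h before in MEM + 10% FBS; drug in MEM + 2% FBS, serial 1:5 dilutions in triplicate, 1 h pre-incubation, then HSV-1 or HSV-2 at 1000 pfu/well. Incubated 3 days at 37 °C, crystal violet/ethanol/formaldehyde stain, absorbance at 630 nm; IC50 by linear regression of % inhibition vs log concentration.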

CCRF-CEM [2] = assay: Cytotoxicity was measured on CEM cells infected with Herpes Simplex virus […]; assay type: functional, cell-based; details: Homo sapiens
Daudi [3] = assay: Cytotoxicity on Daudi cells at time of […] in cells not effected by the virus.; assay type: functional, cell-based; details: Homo sapiens
HFF [4] = assay: IC50 value was evaluated by measuring the %inhibition of Varicella Zoster virus(VZV) infected HFF cells using plaque reduction assay.; assay type: functional, cell-based; details: Homo sapiens
In short: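 HFF cells plated 2 days earlier and infected with VZV (20–30 plaques/well) for 1 h. Six 1:5 drug dilutions in MEM + 2% FBS, no antibody overlay, duplicate wells; extra medium on day 5, 10 days total at 37 °C. Neutral red stain, plaques counted; IC50 from regression.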

[5] = Inhibitory concentration against epstein-barr virus (EBV) infected H-1 cells was determined; assay type: functional, cell-based; details: Homo sapiens
In short: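 H-1 cells (high-yield EBV producer from P3HR-1) kept in log growth, seeded at 2 × 10^5/well with drug in RPMI 1640 + 10% dialyzed FBS for 5 days at 37 °C. Lysates treated with RNase A and proteinase K, slot-blotted, probed with 32P EBV EcoRI C fragment; normalized to Alu DNA vs untreated cells by densitometry.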

Human alphaherpesvirus 1 = assay: Inhibitory concentration against herpes simplex virus type 1 (HSV-1) was determined by enzyme-linked immunosorbent assay (ELISA); assay type: functional, organism-based
HFF [6] = assay: Inhibitory concentration against human cytomegalovirus replication in HFF cells was determined by cytopathic effect inhibition assay; assay type: functional, cell-based
In short: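 HFF cells seeded 24 h before; serial 1:5 drug dilutions in MEM + 2% FBS in triplicate, 1 h, then 2500 pfu/well CMV. Incubated 14 days at 37 °C with 50 μL MEM added on day 7; crystal violet stain, read at 630 nm. IC50 from regression.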

HepG2 = assay: Inhibitory concentration against hepatitis B virus infected 2.2.15 cells; assay type: functional, cell-based; details: Homo sapiens
In short: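 HBV-producing 2.2.15 cells in MEM + 10% FBS; compounds added on days 6 and 9, 6 days of exposure. Virions in the medium precipitated with PEG/NaCl, DNA extracted, run on 0.8% agarose, Southern blotted with 32P HBV probe, quantified by densitometry.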

HFF [7] = assay: Inhibitory concentration against human cytomegalovirus replication in HFF cells was determined by plaque reduction assay; assay type: functional, cell-based
In short: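 HFF cells infected with HCMV Towne (~100 pfu/cm2). After adsorption, drug added to duplicate wells at four to eight concentrations; 8–10 days at 37 °C, crystal violet stain, microscopic plaques counted. % plaque reduction vs no-drug control; IC50 by linear regression vs log concentration.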

Daudi [8] = assay: Inhibitory concentration against epstein-barr virus (EBV) infected daudi cells was determined; assay type: functional, cell-based; details: Homo sapiens
In short: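 Daudi cells infected with P3HR-1 EBV at 0.1–0.2 moi for 45 min at 37 °C, washed, then incubated 48 h with serially diluted drug in RPMI-1640. Acetone-fixed cells stained with anti-VCA monoclonal antibody and FITC anti-mouse IgG, Evans Blue counterstain; 500 cells counted, VCA-positive fraction used for IC50.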

HFF [9] = assay: Inhibitory concentration against human cytomegalovirus replication in HFF cells was determined by yield reduction assay; assay type: functional
In short: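 HFF cells (12 500/well) infected with HCMV at moi 0.5–1 and exposed to compound in duplicate at 100 to 0.14 μM for 4 days at 37 °C. After freeze–thaw, supernatants serially diluted onto fresh HFF monolayers and plaques titered; IC90 reported.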

HFF [10] = assay: Cytotoxicity on stationary HFF cells at time of HCMV plaque enumeration in cells not effected by the virus.; assay type: functional, cell-based; details: Homo sapiens
In short: (§2)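 Visual cytotoxicity scored microscopically on stationary HFF or MEF cells not affected by virus, at the time of HCMV or MCMV plaque enumeration.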

HFF [11] = assay: Inhibitory concentration against herpes simplex virus type 1 (HSV-1) infected HFF cells was determined by cytopathic effect inhibition assay; assay type: functional, cell-based; details: Homo sapiens; in short: as §1
MEF [12] = assay: Inhibitory concentration against murine cytomegalovirus replication in MEF cells was determined by plaque reduction assay; assay type: functional, cell-based; details: Mus musculus
In short: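 MEF cells plated 2 days earlier and infected with MCMV (20–30 plaques/well) for 1 h. Six 1:5 drug dilutions in MEM + 2% FBS, duplicate wells, 7 days at 37 °C, 1.5% neutral red stain, plaques counted; IC50 by linear regression vs log concentration.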

CCRF-CEM [13] = assay: Inhibitory concentration against mitochondrial DNA synthesis CEM cells; assay type: functional, cell-based; details: Homo sapiens
In short: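 CEM cells (2 × 10^5/mL) in RPMI 1640 + 10% dialyzed FBS with compound, re-split with fresh drug on days 4 and 6. On day 8, 1 × 10^5 cells lysed with RNase A and proteinase K, slot-blotted, probed with a mitochondrial DNA-specific probe.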

Vero [14] = assay: Compound was tested against vero cells infected with herpes simplex virus type 2 (HSV-2); assay type: functional, cell-based; details: Chlorocebus sabaeus
In short: (§3)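 Confluent Vero monolayers (RPMI + 5% FBS + 0.1% methylcellulose) infected 1 h with HSV-1 KOS or HSV-2 333 at 20 or 100 pfu/well. Drug overlay in RPMI + 2% dialyzed FBS + 0.1% methylcellulose, 48–72 h at 37 °C, 5% CO2. Crystal violet stain, plaques counted; IC50 by linear regression of % inhibition vs log concentration.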

Vero [15] = assay: Inhibitory concentration against herpes simplex virus type 1 (HSV-1) infected vero cells was determined; assay type: functional, cell-based; details: Chlorocebus sabaeus; in short: as §3
[16] = Cytotoxicity on H-1 cells at time of HCMV plaque enumeration in cells not effected by the virus.; assay type: functional, cell-based; details: Homo sapiens
CEM-SS = assay: Cytotoxicity on CEM-SS cells; assay type: functional, cell-based; details: Homo sapiens
In short: (§4)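 Visual cytotoxicity: microscopic inspection of stationary uninfected CEM or CEM-SS cells from suspension cultures.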

HFF [17] = assay: IC50 value was evaluated by measuring the %inhibition of Human Herpes Virus 6(HHV-6) infected […] cells using ELISA assay; assay type: functional, cell-based
MEF [18] = assay: Cytotoxicity on stationary MEF cells at time of MCMV plaque enumeration in cells not effected by the virus.; assay type: functional, cell-based; details: Mus musculus; in short: as §2
CCRF-CEM [19] = assay: Cytotoxicity on CEM cells; assay type: functional, cell-based; details: Homo sapiens; in short: as §4

Compound	IC50 (KB) [µM]	IC50 (HFF [1]) [µM]	IC50 (CCRF-CEM [2]) [µM]	IC50 (Daudi [3]) [µM]	IC50 (HFF [4]) [µM]	IC50 [5] [µM]	IC50 (Human alphaherpesvirus 1) [µM]	IC50 (HFF [6]) [µM]	IC50 (HepG2) [µM]	IC50 (HFF [7]) [µM]	IC50 (Daudi [8]) [µM]	IC90 (HFF [9]) [µM]	IC50 (HFF [10]) [µM]	IC50 (HFF [11]) [µM]	IC50 (CCRF-CEM [13]) [µM]	IC50 (Vero [14]) [µM]	IC50 (Vero [15]) [µM]	IC50 [16] [µM]	IC50 (CEM-SS) [µM]	IC50 (HFF [17]) [µM]	also measured
Nc1ncnc2c1ncn2/C=C1/CC1CO (stereo not drawn)	78	10.6	> 100	368	2.5	0.2	33	1	2	2.1	3.2	1.1	> 100	< 0.14	> 50	59	28	> 50	> 100	14	IC50 (MEF [12]): 2.1 µM; IC50 (MEF [18]): > 92 µM
Nc1ncnc2c1ncn2/C=C1\CC1CO (stereo not drawn)	> 100	395	> 100	> 230	90.2	3	> 100	395	> 10	> 100	71.4	> 100	> 100	36	> 50	> 100	> 100	> 50	> 100	> 100	
Nc1nc(Cl)c2c(ncn2/C=C2/CC2CO)n1 (stereo not drawn)	> 100	> 79.5	80	> 199	> 518	0.7	31	5.6	> 10	5	1.2	0.8	> 100	> 79.5	> 50	55	52	> 50	> 100	50	IC50 (MEF [12]): 0.3 µM; IC50 (MEF [18]): 270 µM
Nc1nc(O)c2ncn(/C=C3\CC3CO)c2n1 (stereo not drawn)	> 100	> 413	> 100	> 206	263	> 50	100	> 413	> 10	> 100	> 206		> 100	> 413	> 100	> 100	> 100	> 50	> 100	> 100	
Nc1nc(Cl)c2ncn(/C=C3\CC3CO)c2n1 (stereo not drawn)	> 100	> 79.5	60	> 199		> 10	> 100	> 79.5	> 10	> 100	143	11		> 79.5		> 100	95	< 50	> 100		
Nc1nc2c(ncn2COC(CO)CO)c(=O)[nH]1 [GANCICLOVIR]								2.6		7.4		1.6									IC50 (MEF [12]): 3.4 µM
Nc1nc(O)c2ncn(/C=C3/CC3CO)c2n1 (stereo not drawn) [SYNGUANOL]	> 100	> 413	> 100	> 214	61.3	0.3	100	0.04	10	2.1	5.6	1.8	> 100	61.7	> 100	> 100	85	> 50	> 100	42.5	IC50 (MEF [12]): 0.3 µM; IC50 (MEF [18]): > 429 µM
Nc1ccn([C@H]2CC[C@@H](CO)O2)c(=O)n1 [ZALCITABINE]									1.4						0.07						IC50 (CCRF-CEM [19]): 10 µM
